These results are taken from ChEMBL document CHEMBL1154352, “Toll-like receptor 7 selective synthetic oligoribonucleotide agonists: synthesis and structure-activity relationship studies” (J Med Chem, 2009).

One series is filed under the species Homo sapiens. The series is described as follows: Ratio of human TLR7 activity to human TLR8 activity. Summed up:
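TLR7/TLR8 ratio computed from fold NF-κB (SEAP reporter) activation in HEK293 cells stably expressing human TLR7 versus TLR8, compounds at 50 μg/mL, 18 h exposure; representative of three independent experiments.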

The next series relates to PBMC. Kind of series: Immunomodulatory activity in human PBMC assessed as induction of IFN-alpha at 100 ug/ml after 24 hrs.
Series [1] in a line: Metabolic stability in human serum assessed as full length product remaining after 10 mins by HPLC. It counts as ADME, cell-free. Conditions: read-out: Stability. Summed up:
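About 0.5 A260 units compound in 1% human serum in PBS, 37 °C; aliquot taken at 10 min, analysed by anion-exchange HPLC for percent intact full-length product.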

Series [2] concerns the target T1, Toll-like receptor 8 (Homo sapiens) (UniProt Q9NR97).
T1 sequence (whole entry): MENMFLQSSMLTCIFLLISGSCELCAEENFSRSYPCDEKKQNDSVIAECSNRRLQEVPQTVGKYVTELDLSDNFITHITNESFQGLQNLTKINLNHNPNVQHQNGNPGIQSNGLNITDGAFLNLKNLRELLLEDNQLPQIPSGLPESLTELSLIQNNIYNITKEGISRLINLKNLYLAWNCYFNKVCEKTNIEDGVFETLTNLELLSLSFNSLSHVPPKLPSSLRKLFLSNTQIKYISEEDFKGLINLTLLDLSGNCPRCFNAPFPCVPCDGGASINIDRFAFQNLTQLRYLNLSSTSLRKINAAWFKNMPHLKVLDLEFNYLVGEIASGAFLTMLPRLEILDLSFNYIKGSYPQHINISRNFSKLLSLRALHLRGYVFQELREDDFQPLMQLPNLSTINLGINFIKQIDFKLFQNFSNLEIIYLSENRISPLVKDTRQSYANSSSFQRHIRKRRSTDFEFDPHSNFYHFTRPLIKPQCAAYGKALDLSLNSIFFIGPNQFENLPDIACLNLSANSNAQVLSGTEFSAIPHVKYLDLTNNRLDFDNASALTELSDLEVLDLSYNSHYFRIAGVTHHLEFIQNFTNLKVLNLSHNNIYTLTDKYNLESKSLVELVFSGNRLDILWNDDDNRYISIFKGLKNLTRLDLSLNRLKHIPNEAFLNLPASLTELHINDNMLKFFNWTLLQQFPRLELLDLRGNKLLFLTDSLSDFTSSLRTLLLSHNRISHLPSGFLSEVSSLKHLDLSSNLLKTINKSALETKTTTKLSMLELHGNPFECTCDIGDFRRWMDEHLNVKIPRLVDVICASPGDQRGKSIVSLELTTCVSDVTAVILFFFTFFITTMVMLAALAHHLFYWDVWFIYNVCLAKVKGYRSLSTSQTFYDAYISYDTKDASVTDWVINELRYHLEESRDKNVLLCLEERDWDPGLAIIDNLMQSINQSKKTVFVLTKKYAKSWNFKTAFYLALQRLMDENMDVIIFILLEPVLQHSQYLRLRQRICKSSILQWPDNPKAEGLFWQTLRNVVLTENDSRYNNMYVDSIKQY
Kind of series: Activation of human TLR8 expressed in HEK293XL assessed as fold induction of NF-kappaB activity at 50 ug/ml after 18 hrs by reporter gene assay relative to control. In a few lines: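 HEK293 cells stably expressing human TLR7 or TLR8, transiently transfected with SEAP reporter plasmid; medium replaced, SIMRA compounds added, 18 h incubation. Supernatant SEAP measured by QuantiBlue; expressed as fold increase in NF-κB activity over PBS control. Tabulated data at 50 μg/mL, representative of three independent experiments.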

Series [3] has as its target Toll-like receptor 3 (Homo sapiens) (UniProt O15455). The series is described as follows: Activation of human TLR3 expressed in HEK293 assessed as induction of NF-kappaB activity reporter gene assay. The class given is cell-based.

Structures are written as SMILES. Active and inactive are the calls of the source. The rule behind the calls is not given here.

Sequence of Toll-like receptor 3 (Homo sapiens) (O15455 whole entry): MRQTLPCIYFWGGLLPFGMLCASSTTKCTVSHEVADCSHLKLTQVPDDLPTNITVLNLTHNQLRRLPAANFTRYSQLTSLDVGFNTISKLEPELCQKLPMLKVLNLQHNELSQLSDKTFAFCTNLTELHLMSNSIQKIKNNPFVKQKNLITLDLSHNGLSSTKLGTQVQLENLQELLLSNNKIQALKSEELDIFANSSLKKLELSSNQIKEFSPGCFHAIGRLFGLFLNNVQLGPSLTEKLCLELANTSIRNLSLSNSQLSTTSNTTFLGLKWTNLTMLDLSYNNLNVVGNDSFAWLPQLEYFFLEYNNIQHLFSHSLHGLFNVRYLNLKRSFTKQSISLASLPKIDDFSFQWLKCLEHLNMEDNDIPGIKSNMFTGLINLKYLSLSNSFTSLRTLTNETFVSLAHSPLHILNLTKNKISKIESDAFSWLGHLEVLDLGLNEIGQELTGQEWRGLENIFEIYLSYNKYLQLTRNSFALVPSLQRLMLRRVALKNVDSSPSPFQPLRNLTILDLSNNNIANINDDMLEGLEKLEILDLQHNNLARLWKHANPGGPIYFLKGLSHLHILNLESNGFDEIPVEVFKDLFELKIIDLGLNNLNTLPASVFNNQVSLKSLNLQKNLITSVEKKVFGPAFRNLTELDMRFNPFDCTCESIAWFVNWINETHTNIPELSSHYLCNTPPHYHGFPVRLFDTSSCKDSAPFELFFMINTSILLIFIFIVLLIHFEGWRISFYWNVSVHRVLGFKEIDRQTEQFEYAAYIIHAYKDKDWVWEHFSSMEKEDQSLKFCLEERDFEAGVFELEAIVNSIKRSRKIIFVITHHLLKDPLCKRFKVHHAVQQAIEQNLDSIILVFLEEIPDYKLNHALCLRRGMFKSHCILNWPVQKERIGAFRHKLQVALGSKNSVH

For `Nc1ccn([C@@H]2O[C@H](COP(=O)(S)O[C@H]3[C@@H](O)[C@H](n4cnc5c(N)ncnc54)O[C@@H]3COP(=O)(S)O[C@H]3[C@@H](O)[C@H](n4cnc5c(N)ncnc54)O[C@@H]3CO)[C@@H](OP(=O)(S)OC[C@H]3O[C@@H](n4ccc(=O)[nH]c4=O)[C@H](O)[C@@H]3OP(=O)(S)OC[C@H]3O[C@@H](n4ccc5c(=O)[nH]c(N)nc54)[C@H](O)[C@@H]3OP(=O)(S)OC[C@H]3O[C@@H](n4cnc5c(N)ncnc54)[C@H](O)[C@@H]3OP(=O)(S)OC[C@H]3O[C@@H](n4ccc(N)nc4=O)[C@H](O)[C@@H]3OP(=O)(S)OC[C@H]3O[C@@H](n4ccc5c(=O)[nH]c(N)nc54)[C@H](O)[C@@H]3OP(=O)(S)OC[C@H]3O[C@@H](n4ccc(N)nc4=O)[C@H](O)[C@@H]3OP(=O)(S)OC[C@H]3O[C@@H](n4ccc(=O)[nH]c4=O)[C@H](O)[C@@H]3OP(=O)(S)OC[C@H]3O[C@@H](n4ccc5c(=O)[nH]c(N)nc54)[C@H](O)[C@@H]3OP(=O)(S)OCC(O)COP(=O)(S)O[C@H]3[C@@H](O)[C@H](n4ccc5c(=O)[nH]c(N)nc54)O[C@@H]3COP(=O)(S)O[C@H]3[C@@H](O)[C@H](n4ccc(=O)[nH]c4=O)O[C@@H]3COP(=O)(S)O[C@H]3[C@@H](O)[C@H](n4ccc(N)nc4=O)O[C@@H]3COP(=O)(S)O[C@H]3[C@@H](O)[C@H](n4ccc5c(=O)[nH]c(N)nc54)O[C@@H]3COP(=O)(S)O[C@H]3[C@@H](O)[C@H](n4ccc(N)nc4=O)O[C@@H]3COP(=O)(S)O[C@H]3[C@@H](O)[C@H](n4cnc5c(N)ncnc54)O[C@@H]3COP(=O)(S)O[C@H]3[C@@H](O)[C@H](n4ccc5c(=O)[nH]c(N)nc54)O[C@@H]3COP(=O)(S)O[C@H]3[C@@H](O)[C@H](n4ccc(=O)[nH]c4=O)O[C@@H]3COP(=O)(S)O[C@H]3[C@@H](O)[C@H](n4ccc(N)nc4=O)O[C@@H]3COP(=O)(S)O[C@H]3[C@@H](O)[C@H](n4cnc5c(N)ncnc54)O[C@@H]3COP(=O)(S)O[C@H]3[C@@H](O)[C@H](n4cnc5c(N)ncnc54)O[C@@H]3CO)[C@H]2O)c(=O)n1` (stereo not given in full), in the series listed under Homo sapiens, the Ratio was determined as 46. Also, in the series with PBMC, the IFN-alpha was determined as 0 pg/mL. Further, the remaining at 10 min in series [1] was 84%. In addition, the fold change (FC) in series [2] was determined as 0.4. Besides, the outcome in series [3] was inactive.

As to `Nc1ccn([C@@H]2O[C@H](COP(=O)(S)O[C@H]3[C@@H](O)[C@H](n4cnc5c(N)ncnc54)O[C@@H]3COP(=O)(S)O[C@H]3[C@@H](O)[C@H](n4cnc5c(N)ncnc54)O[C@@H]3CO)[C@@H](OP(=O)(S)OC[C@H]3O[C@@H](n4ccc(=O)[nH]c4=O)[C@H](O)[C@@H]3OP(=O)(S)OC[C@H]3O[C@@H](n4ccc5c(=O)[nH]c(N)nc54)[C@H](O)[C@@H]3OP(=O)(S)OC[C@H]3O[C@@H](n4cnc5c(N)ncnc54)[C@H](O)[C@@H]3OP(=O)(S)OC[C@H]3O[C@@H](n4cnc5c(N)ncnc54)[C@H](O)[C@@H]3OP(=O)(S)OC[C@H]3O[C@@H](n4ccc5c(=O)[nH]c(N)nc54)[C@H](O)[C@@H]3OP(=O)(S)OC[C@H]3O[C@@H](n4ccc(N)nc4=O)[C@H](O)[C@@H]3OP(=O)(S)OC[C@H]3O[C@@H](n4ccc(=O)[nH]c4=O)[C@H](O)[C@@H]3OP(=O)(S)OC[C@H]3O[C@@H](n4ccc(=O)[nH]c4=O)[C@H](O)[C@@H]3OP(=O)(S)OCC(O)COP(=O)(S)O[C@H]3[C@@H](O)[C@H](n4ccc(=O)[nH]c4=O)O[C@@H]3COP(=O)(S)O[C@H]3[C@@H](O)[C@H](n4ccc(=O)[nH]c4=O)O[C@@H]3COP(=O)(S)O[C@H]3[C@@H](O)[C@H](n4ccc(N)nc4=O)O[C@@H]3COP(=O)(S)O[C@H]3[C@@H](O)[C@H](n4ccc5c(=O)[nH]c(N)nc54)O[C@@H]3COP(=O)(S)O[C@H]3[C@@H](O)[C@H](n4cnc5c(N)ncnc54)O[C@@H]3COP(=O)(S)O[C@H]3[C@@H](O)[C@H](n4cnc5c(N)ncnc54)O[C@@H]3COP(=O)(S)O[C@H]3[C@@H](O)[C@H](n4ccc5c(=O)[nH]c(N)nc54)O[C@@H]3COP(=O)(S)O[C@H]3[C@@H](O)[C@H](n4ccc(=O)[nH]c4=O)O[C@@H]3COP(=O)(S)O[C@H]3[C@@H](O)[C@H](n4ccc(N)nc4=O)O[C@@H]3COP(=O)(S)O[C@H]3[C@@H](O)[C@H](n4cnc5c(N)ncnc54)O[C@@H]3COP(=O)(S)O[C@H]3[C@@H](O)[C@H](n4cnc5c(N)ncnc54)O[C@@H]3CO)[C@H]2O)c(=O)n1` (stereo not given in full), the Ratio in the series filed under Homo sapiens was 29.5. In the series on PBMC, the IFN-alpha is 84.5 pg/mL. Moreover, the remaining at 10 min in series [1] amounted to 77%. Further, the fold change (FC) in series [2] was 1. Further, the outcome in series [3] was inactive.

As for `Nc1ccn([C@@H]2O[C@H](CO)[C@@H](OP(=O)(S)OC[C@H]3O[C@@H](n4ccc(=O)[nH]c4=O)[C@H](O)[C@@H]3OP(=O)(S)OC[C@H]3O[C@@H](n4ccc5c(=O)[nH]c(N)nc54)[C@H](O)[C@@H]3OP(=O)(S)OC[C@H]3O[C@@H](n4cnc5c(N)ncnc54)[C@H](O)[C@@H]3OP(=O)(S)OC[C@H]3O[C@@H](n4ccc(N)nc4=O)[C@H](O)[C@@H]3OP(=O)(S)OC[C@H]3O[C@@H](n4ccc5c(=O)[nH]c(N)nc54)[C@H](O)[C@@H]3OP(=O)(S)OC[C@H]3O[C@@H](n4cnc5c(N)ncnc54)[C@H](O)[C@@H]3OP(=O)(S)OC[C@H]3O[C@@H](n4ccc5c(=O)[nH]c(N)nc54)[C@H](O)[C@@H]3OP(=O)(S)OC[C@H]3O[C@@H](n4ccc(N)nc4=O)[C@H](O)[C@@H]3OP(=O)(S)OC[C@H]3O[C@@H](n4ccc(=O)[nH]c4=O)[C@H](O)[C@@H]3OP(=O)(S)OC[C@H]3O[C@@H](n4ccc(=O)[nH]c4=O)[C@H](O)[C@@H]3OP(=O)(S)OCC(O)COP(=O)(S)O[C@H]3[C@@H](O)[C@H](n4ccc(=O)[nH]c4=O)O[C@@H]3COP(=O)(S)O[C@H]3[C@@H](O)[C@H](n4ccc(=O)[nH]c4=O)O[C@@H]3COP(=O)(S)O[C@H]3[C@@H](O)[C@H](n4ccc(N)nc4=O)O[C@@H]3COP(=O)(S)O[C@H]3[C@@H](O)[C@H](n4ccc5c(=O)[nH]c(N)nc54)O[C@@H]3COP(=O)(S)O[C@H]3[C@@H](O)[C@H](n4cnc5c(N)ncnc54)O[C@@H]3COP(=O)(S)O[C@H]3[C@@H](O)[C@H](n4ccc5c(=O)[nH]c(N)nc54)O[C@@H]3COP(=O)(S)O[C@H]3[C@@H](O)[C@H](n4ccc(N)nc4=O)O[C@@H]3COP(=O)(S)O[C@H]3[C@@H](O)[C@H](n4cnc5c(N)ncnc54)O[C@@H]3COP(=O)(S)O[C@H]3[C@@H](O)[C@H](n4ccc5c(=O)[nH]c(N)nc54)O[C@@H]3COP(=O)(S)O[C@H]3[C@@H](O)[C@H](n4ccc(=O)[nH]c4=O)O[C@@H]3COP(=O)(S)O[C@H]3[C@@H](O)[C@H](n4ccc(N)nc4=O)O[C@@H]3CO)[C@H]2O)c(=O)n1` (stereo not given in full), the Ratio in the series filed under Homo sapiens worked out at 50. In the series on PBMC, the IFN-alpha worked out at 106 pg/mL. In addition, in series [1], the remaining at 10 min is 75%. In series [2], the fold change (FC) amounted to 0.6. In addition, in series [3], the outcome was inactive.
